ChEMBL document CHEMBL1124753, “Hydroxyethylamine analogues of the p17/p24 substrate cleavage site are tight-binding inhibitors of HIV protease” (J Med Chem, 1990)
pKi: −log10 of the molar value. *1 amine or outer side, *2 acyl side, *3 side chain or, on linkers, in order; H or OH if unused. Where a SMILES comes first, the peptide text is derived from it. [ ]: non-standard residue; d: D form. The star is where a group is joined. Phe(ψ(S)CH(OH)CH2N)Pro = O=C([C@@H]1CCCN1C[C@H](O)[C@H](Cc1ccccc1)N[*:1])[*:2]; Ahppa(3S,4S) = O=C(C[C@H](O)[C@H](Cc1ccccc1)N[*:1])[*:2]; X1 = CC(C)C[C@H](N[*:1])[C@@H](O)CN1CCC[C@H]1C(=O)[*:2]; X2 = O=C([C@@H]1CCCN1C[C@H](Cc1ccccc1)N[*:1])[*:2]; Sta = CC(C)C[C@H](N)[C@@H](O)CC(=O)O; Boc = CC(C)(C)OC(=O)*

Tests used:
[1] = molecular target: T1, Human immunodeficiency virus type 1 protease (Human immunodeficiency virus 1, UniProt Q72874); test: Inhibition of HIV protease at pH 6.4, 37 degree C
[2] = molecular target: T1, Human immunodeficiency virus type 1 protease; test: Inhibitory activity against HIV Protease was measured at pH 6.4 and 37 degrees C
How it was run: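 Recombinant HIV protease expressed in E. coli; substrate Ac-Thr-Ile-Met-Gln-Arg-NH2 varied 0.5–10 mM. Inhibitor added in DMSO (final 1–3%), preincubated with enzyme 10 min before substrate started the reaction. Initial rates by HPLC and fluorometric assays. Ki from fitting initial velocities to the competitive inhibition equation; each is the average of three or more independent determinations.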

Structure (SMILES)	pKi [1]	pKi [2]
CC(=O)N[C@@H](CO)C(=O)N[C@@H](CCC(N)=O)C(=O)N[C@@H](CC(N)=O)C(=O)N[C@@H](Cc1ccccc1)CN1CCC[C@H]1C(=O)N[C@H](C(=O)N[C@H](C(N)=O)C(C)C)C(C)C (Ac-SQN[X2]VV-NH2)	4.89	
CC[C@H](C)[C@H](NC(=O)C[C@H](O)[C@H](Cc1ccccc1)NC(=O)[C@H](CC(N)=O)NC(=O)[C@H](CC(C)C)NC(=O)[C@H](CO)NC(C)=O)C(=O)N[C@H](C(=O)OC)C(C)C (Ac-SLN[Ahppa(3S,4S)]IV-OMe)		5.10
CC[C@H](C)[C@H](NC(=O)[C@H](Cc1ccccc1)NC[C@H](O)[C@H](Cc1ccccc1)NC(=O)OC(C)(C)C)C(=O)N[C@@H](Cc1ccccc1)C(=O)OC	9.22	
CC[C@H](C)[C@H](NC(=O)[C@@H]1CCCN1C[C@H](O)[C@H](CC(C)C)NC(=O)[C@H](CC(N)=O)NC(=O)[C@H](CC(C)C)NC(=O)[C@H](CO)NC(C)=O)C(=O)N[C@H](C(=O)OC)C(C)C (Ac-SLN[X1]IV-OMe)		6.93
CC[C@H](C)[C@H](NC(=O)[C@@H]1CCCN1C[C@H](O)[C@H](CC(C)C)NC(=O)[C@H](CC(N)=O)NC(=O)[C@H](CC(C)C)NC(=O)[C@H](CO)NC(C)=O)C(=O)OC (Ac-SLN[X1]I-OMe)		6.01
CC[C@H](C)[C@H](NC(=O)C[C@H](O)[C@H](Cc1ccccc1)NC(=O)[C@H](CC(N)=O)NC(=O)[C@H](CC(C)C)NC(=O)[C@H](CO)NC(=O)OC(C)(C)C)C(=O)N[C@H](C(=O)OC)C(C)C (Boc-SLN[Ahppa(3S,4S)]IV-OMe)	5.58	
CC[C@H](C)[C@H](NC(=O)[C@@H]1CCCN1C[C@H](O)[C@H](Cc1ccccc1)NC(=O)[C@H](CC(N)=O)NC(=O)[C@H](CC(C)C)NC(=O)[C@H](CO)NC(C)=O)C(=O)OC (Ac-SLN[Phe(ψ(S)CH(OH)CH2N)Pro]I-OMe)	6.38	
CC[C@H](C)[C@H](NC(=O)[C@@H]1CCCN1C[C@H](O)[C@H](CC(C)C)NC(=O)[C@H](CC(N)=O)NC(=O)[C@H](CC(C)C)NC(C)=O)C(=O)OC		< 5.00
CC[C@H](C)[C@H](NC(=O)[C@@H]1CCCN1C[C@H](O)[C@H](Cc1ccccc1)NC(=O)[C@H](CC(N)=O)NC(=O)[C@H](CC(C)C)NC(=O)[C@H](CO)NC(C)=O)C(=O)N[C@H](C(=O)OC)C(C)C (Ac-SLN[Phe(ψ(S)CH(OH)CH2N)Pro]IV-OMe)	9.18	
COC(=O)[C@@H](NC(=O)[C@@H](NC(=O)CNC[C@H](O)[C@H](Cc1ccccc1)NC(=O)[C@H](C)NC(=O)[C@H](C)N)C(C)C)C(C)C	7.74	
COC(=O)[C@@H](NC(=O)[C@@H](NC(=O)C[C@H](O)[C@H](Cc1ccccc1)NC(=O)[C@H](CC(N)=O)NC(=O)[C@H](CCC(N)=O)NC(=O)[C@H](CO)NC(C)=O)C(C)C)C(C)C (Ac-SQN[Ahppa(3S,4S)]VV-OMe)	4.41	
CC[C@H](C)[C@H](NC(=O)[C@@H]1CCCN1C[C@H](O)[C@H](CC(C)C)NC(=O)[C@H](CC(N)=O)NC(=O)[C@H](CC(C)C)NC(C)=O)C(=O)N[C@H](C(=O)OC)C(C)C (Ac-LN[X1]IV-OMe)	7.68	
CC[C@@H](C)[C@H](NC(=O)[C@@H]1CCCN1C[C@@H](O)[C@H](Cc1ccccc1)NC(=O)[C@H](CC(N)=O)NC(=O)[C@H](CC(C)C)NC(C)=O)C(=O)N[C@H](C(=O)OC)C(C)C	7.68	
CC[C@H](C)[C@H](NC(=O)C[C@H](O)[C@H](CC(C)C)NC(=O)[C@H](CC(N)=O)NC(=O)[C@H](CC(C)C)NC(=O)[C@H](CO)NC(C)=O)C(=O)N[C@H](C(=O)OC)C(C)C (Ac-SLN[Sta]IV-OMe)	5.97	
